According to ChEMBL document CHEMBL4622994, “Facile Synthesis of Aminomethyl Phosphinate Esters as Serine Protease Inhibitors with Primed Site Interaction” (ACS Med Chem Lett, 2020):
The source made the active and inactive calls. The calls are words filed in the database; no cut-off is given here.

Assays:
[1] = species on record: Bos taurus; test: Inhibition of bovine chymotrypsin assessed as inactivation constant using flurogenic substrate as chymotrypsin substrate 2 by fluorescence assay
Summary of the method: (§1)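 Progress-curve inhibition kinetics for irreversible covalent inhibitors, fitted to a two-step model: reversible non-covalent binding, then irreversible reaction with the enzyme. kinact is the rate constant of the irreversible step at infinite inhibitor concentration. KI is the inhibitor concentration giving an observed rate constant of 1/2 kinact. The kinact/KI ratio expresses overall potency. Inhibitors were tested as diastereomer mixtures; the dilution series spanned 200 to 26.7 μM.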

[2] = species on record: Bos taurus; test: Inhibition of bovine chymotrypsin assessed as ratio of Kinact to Ki using flurogenic substrate as chymotrypsin substrate 2 by fluorescence assay; summary of the method: as §1
[3] = Inhibition of bovine chymotrypsin using flurogenic substrate as chymotrypsin substrate 2 by fluorescence assay; parameters: species or system Bos taurus; summary of the method: as §1
[4] = species on record: Bos taurus; test: Inhibition of bovine chymotrypsin at 100 uM preincubated for 30 mins followed by FP-rhodamine addition measured after 30 mins by fluorescence assay
Summary of the method: (§2)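 Competitive activity-based protein profiling. Enzyme was treated with compound at 100 μM, or with DMSO control. Residual active enzyme was then labeled with the general serine hydrolase activity-based probe FP-rhodamine and detected by fluorescent labeling.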

[5] = species on record: Sus scrofa; conditions: 100 uM
[6] = biological target: T1, Neutrophil elastase (Homo sapiens, UniProt P08246); test: Inhibition of human neutrophil elastase using flurogenic substrate as elastase substrate V by fluorescence assay; summary of the method: as §1
T1 sequence (P08246 whole entry): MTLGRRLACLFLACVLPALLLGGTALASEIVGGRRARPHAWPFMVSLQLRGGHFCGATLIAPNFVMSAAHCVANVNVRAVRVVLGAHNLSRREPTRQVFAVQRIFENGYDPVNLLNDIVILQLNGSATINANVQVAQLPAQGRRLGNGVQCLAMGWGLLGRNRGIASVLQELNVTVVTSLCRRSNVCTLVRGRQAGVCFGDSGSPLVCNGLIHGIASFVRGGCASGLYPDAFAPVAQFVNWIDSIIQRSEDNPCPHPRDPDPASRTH

[7] = Inhibition of porcine pancreatic elastase using flurogenic substrate as elastase substrate V by fluorescence assay; parameters: species or system Sus scrofa; summary of the method: as §1
[8] = biological target: T2, Neutrophil elastase (Homo sapiens) (UniProt P08246); test: Inhibition of human neutrophil Elastase at 100 uM preincubated for 30 mins followed by FP-rhodamine addition measured after 30 mins by fluorescence assay; summary of the method: as §2
T2 sequence (whole entry): T1 sequence (P08246 whole entry)

[9] = biological target: T2, Neutrophil elastase (Homo sapiens); test: Inhibition of human neutrophil Elastase assessed as inactivation constant using flurogenic substrate as elastase substrate V by fluorescence assay; summary of the method: as §1
[10] = species on record: Sus scrofa; test: Inhibition of porcine pancreatic elastase assessed as ratio of Kinact to Ki using flurogenic substrate as elastase substrate V by fluorescence assay; summary of the method: as §1
[11] = biological target: T2, Neutrophil elastase (Homo sapiens); test: Inhibition of human neutrophil Elastase assessed as ratio of Kinact to Ki using flurogenic substrate as elastase substrate V by fluorescence assay; summary of the method: as §1
[12] = biological target: T3, Cathepsin G (Homo sapiens) (UniProt P08311); test: Inhibition of human cathepsin G at 100 uM preincubated for 30 mins followed by FP-rhodamine addition measured after 30 mins by fluorescence assay; summary of the method: as §2
T3 sequence (whole entry): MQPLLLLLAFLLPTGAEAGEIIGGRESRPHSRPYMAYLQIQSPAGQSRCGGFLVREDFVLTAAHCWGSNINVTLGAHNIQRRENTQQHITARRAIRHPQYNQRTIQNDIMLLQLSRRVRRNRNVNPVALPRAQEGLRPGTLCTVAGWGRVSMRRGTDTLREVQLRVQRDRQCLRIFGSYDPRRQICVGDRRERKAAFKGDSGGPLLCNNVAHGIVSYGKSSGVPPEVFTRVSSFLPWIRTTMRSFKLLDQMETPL

Structure (SMILES) | Kinact [1] [×10⁻³ /s] | Ratio [2] | Ki [3] [µM] | inhibition [4] | further results
O=C(NC(Cc1ccccc1)P(=O)(Oc1ccccc1)Oc1ccccc1)OCc1ccccc1 (stereo not drawn) | 5.63 | 8.1 ×10³ /M/s | 0.69 | – | –
O=C(NC(c1ccccc1)P(=O)(Oc1ccccc1)c1ccccc1)OCc1ccccc1 (stereo not drawn) | 1.57 | 3.4 ×10³ /M/s | 0.46 | Active | –
CC(C)C(NC(=O)OCc1ccccc1)P(=O)(Oc1ccccc1)c1ccccc1 (stereo not drawn) | – | – | 7.42 | Active | inhibition [5]: Active; Ki [6]: 51 µM; Ki [7]: 132 µM; inhibition [8]: Active
CCCP(=O)(Oc1ccccc1)C(NC(=O)OCc1ccccc1)C(C)C (stereo not drawn) | – | – | – | inactive | –
CC(C)CC(NC(=O)OCc1ccccc1)P(=O)(Oc1ccccc1)c1ccccc1 (stereo not drawn) | 21.1 | 978 M⁻¹ s⁻¹ | 21.6 | Active | –
CC(C)CC(NC(=O)OCc1ccccc1)P(=O)(Oc1ccccc1)C(C)(C)C (stereo not drawn) | – | – | – | inactive | –
CC(C)C(NC(=O)OCc1ccccc1)P(=O)(Oc1ccccc1)Oc1ccccc1 (stereo not drawn) | – | – | – | – | Kinact [9]: 0.59 ×10⁻³ /s; Ratio [10]: inactive; Ki [6]: 2.96 µM; Ratio [11]: 200 M⁻¹ s⁻¹
CCCP(=O)(Oc1ccccc1)C(NC(=O)OCc1ccccc1)c1ccccc1 (stereo not drawn) | 5.84 | 404 M⁻¹ s⁻¹ | 14.5 | Active | –
CCCP(=O)(Oc1ccccc1)C(CC(C)C)NC(=O)OCc1ccccc1 (stereo not drawn) | 2.44 | 188 M⁻¹ s⁻¹ | 13 | Active | –
O=C(NC(Cc1ccccc1)P(=O)(Oc1ccccc1)c1ccccc1)OCc1ccccc1 (stereo not drawn) | 23 | 16.4 ×10³ /M/s | 1.4 | Active | inhibition [12]: Active
CC(C)C(NC(=O)OCc1ccccc1)P(=O)(Oc1ccccc1)C(C)(C)C (stereo not drawn) | – | – | – | inactive | –
CC(C)(C)P(=O)(Oc1ccccc1)C(NC(=O)OCc1ccccc1)c1ccccc1 (stereo not drawn) | – | – | – | inactive | –
